Screening results from PubChem.
An excerpt weighted towards active compounds, which were near 3.3% of everything screened.
ABCB1 inh – ABCB1 efflux pump inhibitors, primary screen, cell-based, multiplex, flow cytometry, ABCG2 counter-screen; ATP-dependent translocase ABCB1 (Homo sapiens), P08183; CCRF-Adr cells, JC-1 efflux; inhibition, % at 6.6 µM; hit rate 0.067% among 190,000; in the data active = inhibition above about 40%;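 also: 0% = vehicle and 100% = reference inhibitor; higher value means more JC-1 retained so stronger ABCB1 efflux block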
ABCG2 block – ABCG2 efflux pump inhibitors, primary screen, multiplex with ABCB1, IgMXP3 cells, flow cytometry; JC-1 efflux; hit rate 0.1% among 190,000; inhibition, % at 6.6 µM; Broad substrate specificity ATP-binding cassette transporter ABCG2 (Homo sapiens), Q9UNQ0;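 active = inhibition above 80%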;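 also: 0% = DMSO and 100% = nicardipine control wells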
Target sequence (Q9UNQ0 whole entry, looked up): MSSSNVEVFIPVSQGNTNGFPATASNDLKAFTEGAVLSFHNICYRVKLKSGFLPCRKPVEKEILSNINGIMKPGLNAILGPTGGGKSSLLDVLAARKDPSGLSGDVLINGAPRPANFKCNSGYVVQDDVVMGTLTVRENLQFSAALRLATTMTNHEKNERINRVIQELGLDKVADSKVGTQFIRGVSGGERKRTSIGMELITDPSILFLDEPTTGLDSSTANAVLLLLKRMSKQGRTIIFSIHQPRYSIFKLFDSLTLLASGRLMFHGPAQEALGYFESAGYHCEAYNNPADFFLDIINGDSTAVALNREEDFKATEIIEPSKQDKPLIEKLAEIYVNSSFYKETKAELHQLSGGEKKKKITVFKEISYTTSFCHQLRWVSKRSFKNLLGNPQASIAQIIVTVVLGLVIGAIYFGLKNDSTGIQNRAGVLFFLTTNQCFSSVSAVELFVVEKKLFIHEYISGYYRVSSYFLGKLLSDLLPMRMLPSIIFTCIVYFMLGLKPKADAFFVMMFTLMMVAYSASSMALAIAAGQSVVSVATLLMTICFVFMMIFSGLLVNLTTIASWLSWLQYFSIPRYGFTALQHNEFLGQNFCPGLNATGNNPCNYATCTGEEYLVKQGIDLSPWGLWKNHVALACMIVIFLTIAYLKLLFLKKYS
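Test system: IgMXP3 (ABCG2) plus far-red-tagged CCRF-Adr (ABCB1) cells / Amount: 3 million cells/mL in well / Reagent: JC-1 transporter substrate / Timing: 10 min compound exposure, 25 °C / Signal: flow cytometry, 530 nm JC-1 signal / Read-out: percent efflux inhibition, scaled nicardipine 100% to DMSO 0% / Benchmarks: nicardipine as high control, DMSO as low control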
PMI activator – activators of human PMI, primary screen, biochemical, fluorescence intensity, near-Km mannose 6-phosphate. Mannose-6-phosphate isomerase (Homo sapiens), P34949. purified human PMI, coupled resazurin fluorescence, 20 min; active compounds read high; 1 = vehicle control, 0 substrate-free wells. activation factor at 20 µM. hit rate 0.005% among 190,000;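 active = activation factor of 2 or more at 20 µM, relative to plate controls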
ROMK mod – ROMK potassium channel modulators, primary screen, cell-based, thallium flux, MLSMR library. Tet-inducible ROMK, thallium flux fluorescence; actives lie on both sides. AID 1918, 2009. hit rate 2% among 130,000. B-score at 10 µM. ATP-sensitive inward rectifier potassium channel 1 (Homo sapiens), P48048;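 active = signal ratio slope over the read window, or its plate-corrected B-score, at least 3 SD from the plate mean, either direction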;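 also: B-score of the F/F0 ratio slope over 7 to 12 s after thallium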
PMI act hi M6P – human PMI activators, high substrate, primary screen, biochemical, fluorescence intensity, near-saturating mannose 6-phosphate | activation factor at 20 µM | hit rate 0.34% among 190,000 | AID 1216, 2008 | coupled PMI enzyme assay, resazurin fluorescence, 20 min; active compounds read high; 1 = untreated enzyme, 0 = substrate-free blank;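 active = activation factor of 2 or more at 20 µM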
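Test system: human phosphomannose isomerase with PGI, G6PDH, diaphorase coupling enzymes; amount: 15 ng/mL PMI; incubation: enzyme reaction with compound 20 min at room temperature; technique: resorufin fluorescence (Ex 544/Em 590 nm) from resazurin via diaphorase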
Cl transport mod – KCC2 cotransporter modulators, thallium flux, primary screen, cell-based, HEK293 KCC2, FluoZin-2 fluorescence, MLSMR; Solute carrier family 12 member 5 (Homo sapiens), Q9H2X9; KCC2 cells, thallium flux FluoZin-2 fluorescence; B-score of Tl+ flux slope (higher = more flux/activation; lower = inhibition) at 10 µM; hit rate 2.2% among 190,000; AID 1456, 2008;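 active = thallium flux slope and its plate-corrected score both differing from the plate sample mean at a set confidence after two filtering rounds, in either direction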;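 also: slope of fluorescence scaled to starting intensity during 10 to 20 s after thallium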
KCC2 sec1 – KCC2 modulators in sodium-free buffer, confirmation, cell-based, HEK293 KCC2, thallium flux, secondary assay; hit rate 15% among 3,700; FluoZin2 fluorescence; active compounds read high; shares compounds with Cl transport mod; normalised thallium flux (F/F0 slope) at 10 µM;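 active = thallium flux slope above the same plate's solvent-only control mean plus 3 SD; inconclusive = the two replicate wells disagree; inactive = no significant difference from solvent-only control wells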
KCC2 bumet counter – thallium flux persisting under bumetanide in KCC2 cells, confirmation, counter-screen for KCC2 modulator project, cell-based, HEK293 KCC2, FluoZin2, secondary assay 3 | shares compounds with Cl transport mod | HEK293-KCC2 + bumetanide/ouabain; active compounds read high | normalized thallium flux at 10 µM | hit rate 49% among 3,700;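 active = thallium entry rate above the same plate's blocked-transporter control wells by more than 3 SD; inconclusive = the two repeat wells disagree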;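 also: raw slope of fluorescence over initial fluorescence between 10 and 20 s after thallium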
KCC2 secondary2 – KCC2 modulators without ouabain present, confirmation, cell-based, HEK293 KCC2, thallium flux, FluoZin2, secondary assay 2; shares compounds with Cl transport mod; thallium flux FluoZin2 fluorescence; actives lie on both sides; F/F0 rise rate, 10–20 s post-thallium; normalized thallium flux at 10 µM; hit rate 23% among 3,700; AID 1715, 2009;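 active = thallium flux slope more than 3 SD above or below the plate's solvent-only control mean, mostly below; inconclusive = the two repeat wells disagreed; inactive = no significant shift from solvent-only controls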;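 also: raw slope with 0.1% DMSO as baseline and bumetanide as block control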
HEK293 Tl flux – thallium flux modulation in parental HEK cells, confirmation, counter-screen for KCC2 modulator project, cell-based, counterscreen 1 | shares compounds with Cl transport mod | HEK293 parental cells, thallium flux FluoZin2, ouabain; baseline-ratio fluorescence slope, 10–20 s after thallium | thallium flux rate (normalised fluorescence) at 10 µM | AID 1716, 2009 | hit rate 46% among 3,700;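 active = thallium flux rate significantly above the same plate's solvent-only control wells, beyond their mean plus 3 SD; inconclusive = the two replicate wells gave conflicting results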
KCC2 retest ouab – KCC2 inhibitors and activators, ouabain retest, confirmation, HEK-KCC2 cells | raw Tl+ flux slope (below DMSO = inhibition, above = activation) at 10 µM | shares compounds with Cl transport mod | hit rate 48% among 3,700 | HEK293-KCC2, thallium flux FluoZin2 fluorescence; bidirectional: low = inhibitor, high = activator | AID 1717, 2009;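 active = thallium flux slope beyond 3 SD from same-plate DMSO control mean in most replicates, usually higher, sometimes lower; inconclusive = repeat tests gave conflicting results; inactive = no significant difference from controls in most replicates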;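 also: slope of initial-normalized fluorescence between seconds 10 and 20 after thallium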
HEK counter2 – native HEK Tl+ uptake effects, second counter-screen – HEK cells, counterscreen 2, counter-screen for KCC2 modulator project, confirmation. shares compounds with Cl transport mod. HEK293 parental, thallium flux FluoZin-2 fluorescence slope. thallium flux slope at 10 µM. hit rate 33% among 3,700;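 active = thallium flux slope above the same plate's solvent-control mean plus 3 SD in both duplicate wells; inconclusive = duplicate wells that disagreed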;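 also: run without ouabain in cells lacking the KCC2 cotransporter; slope of fluorescence scaled to its starting value between 10 and 20 s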
* = called active by the depositor; ? = inconclusive; . = no result shown.

SMILES | ABCB1 inh | ABCG2 block | PMI activator | ROMK mod | PMI act hi M6P | Cl transport mod | KCC2 sec1 | KCC2 bumet counter | KCC2 secondary2 | HEK293 Tl flux | KCC2 retest ouab | HEK counter2
Cc1cc([N+](=O)[O-])ccc1NCc1ccccc1 | 0.6 | 4.3 | 0.9 | -0.668 | 0.9 | -3.07* | 0.00598 | 0.00431 | 0.0233* | 0.00664 | 0.0167* | 0.00898
Cc1ccc(C)c(NC(=S)NNC(=O)c2ccco2)c1 | 0.7 | 9.7 | 0.9 | 0.218 | 1 | -0.077 | . | . | . | . | . | .
CSc1ccccc1NC(=O)Nc1cccc(Cl)c1C | 0.0 | 1.1 | 0.8 | -1.1 | 1.2 | -0.0883 | . | . | . | . | . | .
O=Nc1c(O)n(Cc2cccc(C(F)(F)F)c2)c2ccccc12 | -0.1 | 5.2 | 0.9 | 0.731 | 0.9 | 0.938 | . | . | . | . | . | .
CN(C)CC(O)COc1cccc(OCC(O)CN(C)C)c1 (centres undefined) | 0.4 | 1.5 | 1 | 0.0221 | 1 | . | 0.00752 | 0.00442 | 0.031 | 0.00795 | 0.0197 | 0.0102
Oc1oc(-c2ccccc2)nc1/C=N/c1nccs1 | -1.5 | -6.0 | 1 | . | 1 | 14.4* | 0.0161* | 0.0822* | 0.0324 | 0.0167* | 0.0439* | 0.0117*
CNC(=O)CN(C)S(=O)(=O)c1ccc(F)cc1 | 0.1 | 1.9 | 1 | 0.769 | 1.1 | . | . | . | . | . | . | .
CC(=O)CCn1c(=O)n(CCC(C)=O)c(=O)n(CCC(C)=O)c1=O | -0.2 | -0.7 | 1 | . | 1.1 | 0.729 | 0.0094 | ? | 0.0345 | 0.00834 | 0.0236 | ?
Cc1ccc(-c2n[nH]c(=S)n2/N=C/C=C\c2ccccc2[N+](=O)[O-])cc1 | -0.6 | -2.3 | 0.9 | . | 0.9 | 7.65* | 0.0075 | 0.00915* | 0.0331 | 0.0108* | ? | 0.0142*
Cc1nc(NC(=O)c2ccco2)sc1C(=O)Nc1ccc(Br)cc1 | -0.1 | 0.0 | 1 | . | 1 | -5.26* | 0.00645 | 0.00464 | ? | 0.00735 | 0.0173 | 0.0112
COc1ccc2nc(-n3c(C)ccc3C)sc2c1 | 1.1 | 23.4 | 0.9 | . | 1.1 | 1.45 | . | . | . | . | . | .
CCOC(=O)C1=C(C)Nc2nnnn2C1c1c[nH]c2ccccc12 (centres undefined) | 0.1 | 1.4 | 0.9 | . | 1 | 0.682 | . | . | . | . | . | .
O=C(CSc1nnc(Cn2nnc(-c3ccccc3)n2)n1-c1ccccc1)Nc1ccccc1 | 1.7 | 9.4 | 0.9 | . | 0.9 | -0.571 | . | . | . | . | . | .
